Screening results deposited in PubChem by Johns Hopkins Ion Channel Center.
TRPC6 act: activates the mouse TRPC6 cation channel | B-score at 10 µM | Q61143 | HEK293-TRPC6 membrane potential dye fluorescence; hits give high values | 0.13% of 310,000 active;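 active means B-score of the integrated fluorescence ratio above library mean plus 3 SD, and starting fluorescence ratio within library mean plus 5 SD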;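 further: higher score means more depolarization so channel activation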
Target sequence (Q61143 whole entry, looked up): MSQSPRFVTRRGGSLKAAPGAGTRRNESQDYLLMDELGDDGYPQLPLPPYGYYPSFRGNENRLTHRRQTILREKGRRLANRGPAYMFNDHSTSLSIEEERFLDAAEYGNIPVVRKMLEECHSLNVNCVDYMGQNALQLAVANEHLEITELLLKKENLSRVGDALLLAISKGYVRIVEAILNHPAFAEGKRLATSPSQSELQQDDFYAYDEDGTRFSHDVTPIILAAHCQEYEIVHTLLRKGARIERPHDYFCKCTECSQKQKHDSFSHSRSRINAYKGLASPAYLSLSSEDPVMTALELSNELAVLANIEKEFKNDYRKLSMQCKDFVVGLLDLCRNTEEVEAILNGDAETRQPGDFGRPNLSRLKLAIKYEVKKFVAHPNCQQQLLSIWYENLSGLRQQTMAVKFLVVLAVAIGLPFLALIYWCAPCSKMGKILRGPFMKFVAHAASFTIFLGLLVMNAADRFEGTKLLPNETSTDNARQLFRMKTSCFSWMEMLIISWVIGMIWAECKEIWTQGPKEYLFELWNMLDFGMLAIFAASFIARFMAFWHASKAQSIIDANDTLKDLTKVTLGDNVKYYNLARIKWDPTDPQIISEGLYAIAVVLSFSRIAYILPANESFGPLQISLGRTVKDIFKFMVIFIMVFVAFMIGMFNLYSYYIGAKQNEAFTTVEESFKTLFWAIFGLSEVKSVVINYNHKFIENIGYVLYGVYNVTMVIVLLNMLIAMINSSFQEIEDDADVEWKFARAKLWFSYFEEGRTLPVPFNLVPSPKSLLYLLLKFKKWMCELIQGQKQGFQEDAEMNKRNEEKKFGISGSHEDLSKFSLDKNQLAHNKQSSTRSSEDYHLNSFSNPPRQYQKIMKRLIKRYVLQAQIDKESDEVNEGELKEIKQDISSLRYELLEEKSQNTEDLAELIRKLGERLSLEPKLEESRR
TRPC6 inhibitor: blocks the mouse TRPC6 cation channel; HEK293-TRPC6, membrane potential dye, ACh-evoked depolarization; hits give low values; 1.1% of 310,000 active; B-score at 10 µM; AID 2553; Q61143;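 active means B-score under library mean minus 3 SD, initial fluorescence not abnormally high, positive integrated signal ratio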;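 further: B-score derived from integrated fluorescence ratio over the kinetic read; more negative B-score means stronger inhibition of depolarization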
TRPC4 agonist: TRPC4 (mouse) channel activation; Q9QUQ5; HEK293 TRPC4beta/mu-opioid, Fluo4 calcium fluorescence; hits give high values; B-score at 10 µM; 0.49% of 310,000 active;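 active means B-score above 5 SD of library B-scores, and initial fluorescence ratio not above library mean plus 5 SD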;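 further: positive B-score marks a calcium rise read as TRPC4 activation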
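Assay system: HEK293 stable line with TRPC4beta plus mu-opioid receptor. Times: dye 45 min RT, read 110 s. Measured by: kinetic Fluo4 calcium fluorescence. Measure: B score of integrated ratio. Controls: assay buffer as low control, maximal DAMGO as high control.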
TRPC4 potent: allosterically enhances the mouse TRPC4 cation channel | Q9QUQ5 | HEK293 TRPC4beta/mu-opioid, DAMGO EC20, Fluo-4 Ca2+ flux; hits give high values | B-score at 10 µM | 0.42% of 310,000 active | AID 2227;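 active means B-score of calcium response area above 5 SD of library B-scores, with initial fluorescence ratio within 5 SD of library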;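 further: B-score of integrated fluorescence ratio over time as area under calcium response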
TRPC4 inh: TRPC4 (mouse) channel inhibition; HEK293 TRPC4beta/mu-opioid, DAMGO-evoked Fluo4 calcium flux; hits give low values; Q9QUQ5; 0.39% of 300,000 active; AID 2247; B-score at 10 µM;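 active means B-score over 3 SD under the library average, no early fluorescence shift, positive overall ratio signal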
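Assay system: HEK293 cells with stable TRPC4beta plus mu-opioid receptor expression; Probe or stimulus: DAMGO in two steps, submaximal then maximal; Dosing: single-point compound dosing; Measured by: Fluo4 calcium-dye fluorescence, kinetic read; Read-out basis: B score from integrated Fluo4 fluorescence ratio.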
Starred values were filed as active, the others as inactive. An excerpt weighted towards active compounds, which were near 2.3% of everything screened.

Screening CN1CCCN(S(=O)(=O)c2ccc(Cl)c(Cl)c2)CC1 returned TRPC6 act inactive, TRPC6 inhibitor inactive, TRPC4 agonist inactive, TRPC4 potent 12* and TRPC4 inh inactive.
For O=C1CC(O)(C(F)F)Oc2ccc3ccccc3c21 (stereo not drawn) the results were TRPC6 act inactive, TRPC6 inhibitor inactive, TRPC4 agonist inactive, TRPC4 potent inactive and TRPC4 inh inactive.
Cc1cc(=O)oc2cc(NC(=S)NCc3ccccn3)ccc12 was read as TRPC6 act inactive, TRPC6 inhibitor inactive, TRPC4 agonist inactive, TRPC4 potent inactive and TRPC4 inh -6*.
Screening CCOC(=O)C1(CC2CC2)CCN(Cc2cn[nH]c2-c2cccc(F)c2)CC1 returned TRPC6 act inactive, TRPC6 inhibitor inactive, TRPC4 agonist inactive, TRPC4 potent inactive and TRPC4 inh inactive.
CCOc1c(Cl)cc(CNCC(O)c2ccccc2)cc1OC (stereo not drawn) was read as TRPC6 act inactive, TRPC6 inhibitor inactive, TRPC4 agonist inactive, TRPC4 potent inactive and TRPC4 inh -6*.
COc1ccc(CCN=C(N)NS(=O)(=O)c2ccc(OC)cc2)cc1 was read as TRPC6 act inactive, TRPC6 inhibitor inactive, TRPC4 agonist inactive, TRPC4 potent inactive and TRPC4 inh inactive.
For Cc1csc(SCC(=O)N(C)CC(=O)Nc2ccc(F)cc2)n1 the results were TRPC6 act inactive, TRPC6 inhibitor inactive, TRPC4 agonist inactive, TRPC4 potent inactive and TRPC4 inh inactive.
`NS(=O)(=O)c1ccc(NC(=O)COC(=O)CCc2ccc(S(=O)(=O)N3CCOCC3)cc2)cc1` gave TRPC6 act inactive, TRPC6 inhibitor inactive, TRPC4 agonist inactive, TRPC4 potent inactive and TRPC4 inh inactive.
CCOc1cc(S(=O)(=O)NCc2ccccc2)c(OCC)cc1-n1cnnn1 was read as TRPC6 act inactive, TRPC6 inhibitor inactive, TRPC4 agonist inactive, TRPC4 potent inactive and TRPC4 inh inactive.
`Nc1nc(N)c2c(n1)CCCC2` gave TRPC6 act inactive, TRPC6 inhibitor inactive, TRPC4 agonist inactive, TRPC4 potent inactive and TRPC4 inh inactive.
`CCN(CCO)Cc1csc2ccc(Br)cc12` gave TRPC6 act inactive, TRPC6 inhibitor inactive, TRPC4 agonist inactive, TRPC4 potent 18* and TRPC4 inh inactive.
Screening COCCN1CCN(c2c(C)c(C)nc3cc(-c4cccc(OC)c4)nn23)CC1 returned TRPC6 act inactive, TRPC6 inhibitor inactive, TRPC4 agonist 48*, TRPC4 potent inactive and TRPC4 inh inactive.
O=C(CN1CCN(c2ncc(C(F)(F)F)cc2Cl)CC1)N1CCN(c2ncc(C(F)(F)F)cc2Cl)CC1 was read as TRPC6 act inactive, TRPC6 inhibitor inactive, TRPC4 agonist 93*, TRPC4 potent inactive and TRPC4 inh inactive.
Screening CCC(=O)Nc1cccc(-n2nnnc2SCC(=O)N2CCCCC2)c1 returned TRPC6 act inactive, TRPC6 inhibitor inactive, TRPC4 agonist inactive, TRPC4 potent 10* and TRPC4 inh inactive.
COc1cc(OC)c(NC(=O)c2cncn2-c2ccc(F)cc2)cc1Cl was read as TRPC6 act inactive, TRPC6 inhibitor inactive, TRPC4 agonist inactive, TRPC4 potent inactive and TRPC4 inh inactive.
Cc1cc(C)cc(NC(=O)N2CCCN(Cc3c(F)cccc3Cl)CC2)c1 was read as TRPC6 act inactive, TRPC6 inhibitor inactive, TRPC4 agonist inactive, TRPC4 potent inactive and TRPC4 inh inactive.
For Cc1ccc(/C=N/NC(=O)NC2CCCCC2)o1 the results were TRPC6 act inactive, TRPC6 inhibitor inactive, TRPC4 agonist inactive, TRPC4 potent 72* and TRPC4 inh inactive.
Screening COc1ccc(C(CNC(=O)C2CCN(S(=O)(=O)c3ccc(F)cc3)CC2)N(C)C)cc1 (stereo not drawn) returned TRPC6 act inactive, TRPC6 inhibitor inactive, TRPC4 agonist 137*, TRPC4 potent inactive and TRPC4 inh inactive.
For Cc1nnc(SCC(=O)NC(=O)Nc2ccc3c(c2)OCCO3)n1N the results were TRPC6 act inactive, TRPC6 inhibitor inactive, TRPC4 agonist inactive, TRPC4 potent inactive and TRPC4 inh inactive.
`CCC1CCCCN1Cc1nc2c(c(=O)n(C)c(=O)n2C)n1Cc1ccccc1` (stereo not drawn) gave TRPC6 act inactive, TRPC6 inhibitor inactive, TRPC4 agonist inactive, TRPC4 potent inactive and TRPC4 inh -6*.
Screening Cc1cc(Nc2cccc(O)c2)c2ccccc2n1 returned TRPC6 act inactive, TRPC6 inhibitor inactive, TRPC4 agonist inactive, TRPC4 potent inactive and TRPC4 inh -5*.
Screening COc1ccc(C(=O)CCC(=O)Nc2cccc(Cl)c2)cc1 returned TRPC6 act inactive, TRPC6 inhibitor inactive, TRPC4 agonist inactive, TRPC4 potent 18* and TRPC4 inh inactive.
`CCCN1CN(Cc2ccco2)c2nc3ccccc3n2C1` gave TRPC6 act inactive, TRPC6 inhibitor inactive, TRPC4 agonist inactive, TRPC4 potent inactive and TRPC4 inh -6*.
CC(=O)O[C@H]1C[C@@]2(C)[C@@H](C[C@@H](O)[C@H]3[C@@]4(C)CC[C@@H](O)[C@@H](C)[C@@H]4CC[C@@]32C)/C1=C(\CCC=C(C)C)C(=O)O was read as TRPC6 act inactive, TRPC6 inhibitor inactive, TRPC4 agonist inactive, TRPC4 potent inactive and TRPC4 inh inactive.
`Cc1oc2c(c1C(=O)c1ccccc1)C(=O)C(=O)c1ccccc1-2` gave TRPC6 act inactive, TRPC6 inhibitor inactive, TRPC4 agonist inactive, TRPC4 potent inactive and TRPC4 inh -6*.
Screening Cc1cc(C)nc(NNS(=O)(=O)c2ccc(F)c(Cl)c2)n1 returned TRPC6 act inactive, TRPC6 inhibitor inactive, TRPC4 agonist inactive, TRPC4 potent 17* and TRPC4 inh inactive.
O=C(CSc1ccccc1)NCC1(N2CCCCC2)CCCCC1 was read as TRPC6 act inactive, TRPC6 inhibitor inactive, TRPC4 agonist inactive, TRPC4 potent inactive and TRPC4 inh inactive.
COc1ccc(CNC(=O)Cc2cccs2)cc1 was read as TRPC6 act inactive, TRPC6 inhibitor inactive, TRPC4 agonist inactive, TRPC4 potent inactive and TRPC4 inh inactive.
`CN1CCN(c2ccc(NC(=O)COc3cccc4ccccc34)cc2)CC1` gave TRPC6 act inactive, TRPC6 inhibitor inactive, TRPC4 agonist 177*, TRPC4 potent inactive and TRPC4 inh inactive.
For CCOc1cc(N2CCOCC2)c(OCC)cc1NC(=O)CN1C(=O)C2CC=CCC2C1=O (stereo not drawn) the results were TRPC6 act inactive, TRPC6 inhibitor inactive, TRPC4 agonist inactive, TRPC4 potent inactive and TRPC4 inh inactive.
